Compound activity from PubChem.
Lmaj promast: Leishmania major promastigote growth inhibition, primary screen; inhibition, % at 10 µM; Leishmania major promastigotes, resazurin fluorescence viability; actives 9% (n = 200,000); AID 1063, 2008; in the data active = inhibition above about 50%;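 also: promastigotes grown with compound for 44 hours at 28 °C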
RAM network inh: inhibitors of the yeast RAM network, primary screen, dse1pr::URA3 reporter, 5-FOA selection; S. cerevisiae dse1pr::URA3 reporter, 5-FOA growth OD615, 2 d; analog-sensitive cbk1-as2 kinase mutant strain; inhibition, % at 50 µM; actives 1.8% (n = 190,000); AID 868, 2007;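 active = inhibition above a set limit, 3 SD over mean compound inhibition, cut at about 8.4% in these data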;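 also: 0% = DMSO-only wells with no growth and 100% = 10 µM 1-NA-PP1 full growth; inhibition rescues growth on 5-FOA so higher OD means more RAM inhibition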
WT yeast gro inh: growth inhibition of WT strain, primary screen, mitochondrial fusion inhibitor project, WT and mutant strains, chemical genetic; actives 2.1% (n = 190,000); mitochondrial fusion phenotypic screen; AID 1362, 2008; inhibition, % at 10 µM; in the data active = inhibition above about 58%; tested in S. cerevisiae
ABCG2 inh: ABCG2 efflux pump inhibitors, primary screen, multiplex with ABCB1, IgMXP3 cells, flow cytometry | Broad substrate specificity ATP-binding cassette transporter ABCG2 (Homo sapiens), Q9UNQ0 | JC-1 efflux | inhibition, % at 6.6 µM | actives 0.1% (n = 190,000);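 active = inhibition above 80%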;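 also: 0% = DMSO and 100% = nicardipine control wells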
Target sequence (Q9UNQ0 whole entry, looked up): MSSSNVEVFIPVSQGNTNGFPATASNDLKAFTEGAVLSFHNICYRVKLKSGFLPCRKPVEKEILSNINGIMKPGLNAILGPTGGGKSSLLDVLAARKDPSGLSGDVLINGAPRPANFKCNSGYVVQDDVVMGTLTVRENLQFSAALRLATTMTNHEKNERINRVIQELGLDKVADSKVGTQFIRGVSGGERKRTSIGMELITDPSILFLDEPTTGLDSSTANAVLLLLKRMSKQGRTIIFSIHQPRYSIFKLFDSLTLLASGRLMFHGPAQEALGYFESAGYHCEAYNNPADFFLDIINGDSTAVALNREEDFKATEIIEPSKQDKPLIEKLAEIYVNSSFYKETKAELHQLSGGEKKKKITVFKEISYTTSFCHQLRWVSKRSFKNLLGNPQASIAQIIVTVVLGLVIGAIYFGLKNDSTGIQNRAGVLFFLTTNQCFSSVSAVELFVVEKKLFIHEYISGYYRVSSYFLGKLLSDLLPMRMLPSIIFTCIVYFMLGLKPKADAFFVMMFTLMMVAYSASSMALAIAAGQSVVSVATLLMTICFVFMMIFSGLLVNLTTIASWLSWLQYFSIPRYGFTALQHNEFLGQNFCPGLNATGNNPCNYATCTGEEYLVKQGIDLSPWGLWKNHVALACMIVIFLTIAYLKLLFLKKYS
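Test system: IgMXP3 cells (ABCG2) mixed with DDAO far-red-labelled CCRF-Adr cells (ABCB1). Reagent: JC-1 transporter substrate. Compound dosing: single test compound dose, 6.6 µM final. Times: 10 min compound exposure, 25 °C. Detection: flow cytometry of retained JC-1 fluorescence. Read-out basis: efflux inhibition in percent versus controls. Controls: nicardipine and DMSO wells.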
ABCB1 block: ABCB1 efflux pump inhibitors, primary screen, cell-based, multiplex, flow cytometry, ABCG2 counter-screen; ATP-dependent translocase ABCB1 (Homo sapiens), P08183; CCRF-Adr cells, JC-1 efflux; inhibition, % at 6.6 µM; actives 0.067% (n = 190,000); AID 1326, 2008; in the data active = inhibition above about 40%;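 also: 0% = vehicle and 100% = reference inhibitor; higher value means more JC-1 retained so stronger ABCB1 efflux block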
Lmaj promast 1uM: Leishmania major promastigote growth inhibition, confirmation, 1 µM repeat of primary hits | shares compounds with Lmaj promast | L. major promastigote growth, resazurin fluorescence, 48 h | inhibition, % at 1 µM | actives 13% (n = 1,100);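 active = inhibition above about 50% in both repeat tests, limit read from the data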
Starred values were filed as active, the others as inactive; . = not tested or not shown; ! = not active in a repeat. Most compounds without a hit are left out; they make up all but 12% or so of the library.

SMILES	Lmaj promast	RAM network inh	WT yeast gro inh	ABCG2 inh	ABCB1 block	Lmaj promast 1uM
COc1cc(S(=O)(=O)N(Cc2ccccc2)CC2CCCO2)ccc1-n1cnnn1 (stereo not drawn)	7	1	28	12	2	.
CC(C)CNC(=O)COc1ncnc2sccc12	-5	1	-24	1	1	.
O=C(Cn1c(=O)n2ncnc2c2c3c(sc21)CCCC3)c1ccccc1	74*	6	-8	6	2	-10
c1ccc(-c2n[nH]c(-c3ccccn3)n2)nc1	100*	0	6	24	8	-9
CCOC(=O)c1nc(C)n(-c2cc(OC)c(Cl)cc2Cl)n1	-9	1	9	4	1	.
CC(=O)Oc1ccc(-c2cccc(C(=O)OCC(=O)Nc3ccccc3Oc3ccccc3)c2)cc1	9	6	-7	28	1	.
COc1cc(NC(=O)Cn2nnc(-c3ccncc3)n2)cc(OC)c1	90*	1	-2	0	0	-10
CC(C)(C)c1ccc(-c2ncccc2O)cc1	100*	0	20	1	0	83*
CCCCN(CC)Cc1c(C)[nH]c2ccccc2c1=O	-2	1	1	5	0	.
Cc1[nH]c2ccccc2c1/C=N/NC(=O)Nc1ccccc1	-4	8	-3	1	0	.
Cc1ccc(NC(=O)CSc2nnc(NC(=O)c3ccc(S(=O)(=O)N4CCOCC4)cc3)s2)cc1	-12	1	-5	-4	-1	.
NS(=O)(=O)c1ccc(O)c(NC(=O)c2ccc([N+](=O)[O-])cc2)c1	-5	2	-3	3	1	.
O=C(OCc1ccc(F)cc1)c1ccc2ccccc2n1	-12	0	16	6	0	.
COc1ccc(C2C3C(=O)N(Cc4ccccc4)C(=O)C3ON2c2ccccc2)c(OC)c1OC (stereo not drawn)	74*	5	-4	-1	2	-10
COc1cc2c(cc1NCc1ccccn1)oc1ccccc12	73*	1	13	46	0	-16
COc1ccccc1NC(=O)Cn1nc(-c2ccc(Cl)cc2)c2ccccc2c1=O	68*	4	-13	2	1	10
COc1ccc(/C=C2/CCOC2=O)cc1	-6	2	-2	2	0	.
Cc1ccc(C)c(Oc2cc(NC(=O)CCCn3nc(C)c([N+](=O)[O-])c3C)cc([N+](=O)[O-])c2)c1	7	6	17	-4	-1	.
Cn1nc([N+](=O)[O-])nc1Sc1nnc(-c2ccccc2)o1	99*	2	-3	2	1	-2
Cc1ncc([N+](=O)[O-])n1CCOC(=O)c1cc(Cl)cc(Cl)c1N	60*	3	47	-7	1	-6
Fc1cccc2sc(Nc3nnc(-c4ccco4)o3)nc12	-3	2	14	0	0	.
COc1ccc(NC(=O)Nc2cccc([N+](=O)[O-])c2)cc1Cl	98*	3	79*	0	0	-3
CC1(C)CN(c2ccccc2)N(C(=O)c2ccc(C#N)cc2)C1=O	54*	-1	-14	3	1	-16
COc1ccc2nc(N3C(=O)/C(=C/c4ccccc4)NC3=S)sc2c1	61*	8	-2	-9	-1	-13
CCCc1nc2c(=O)n(C)c(=O)nc-2n(C)n1	101*	-1	64*	-2	0	94*
SMILES	Lmaj promast	RAM network inh	WT yeast gro inh	ABCG2 inh	ABCB1 block	Lmaj promast 1uM
O=C(COC(=O)[C@H](Cc1ccccc1)N1C(=O)c2ccccc2C1=O)Nc1ccc2c(c1)OCO2	99*	4	31	4	1	-11
CCN(CC)c1ccc(NC(=O)CN2CCN(S(=O)(=O)c3cc(Cl)ccc3OC)CC2)cc1	54*	-1	26	2	1	66*
c1ccc(-n2nnnc2-c2cnc(-c3cccnc3)nc2-c2cccs2)cc1	95*	0	29	10	23	-13
C=CCNC(=O)c1onc(CSc2ccc(OC)cc2)c1C(=O)O	-11	2	2	5	0	.
Cc1cc(N2CCCCC2)nc2ccc(NC(=O)CCC(=O)NCCC(C)C)cc12	8	-1	-1	23	1	.
Cc1cccc(OCCCC(=O)N2CCCc3ccccc32)c1C	3	0	39	5	0	.
CC1=NNC(=O)c2ccccc2O1	-2	1	-7	5	1	.
Cc1noc(C)c1COC(=O)[C@@H](NC(=O)c1ccccc1)C(C)C	-7	1	-4	2	1	.
O=C1CC(NNc2ccccc2)C(=O)N1c1ccc(N2CCCCC2)cc1 (stereo not drawn)	-3	3	20	9	0	.
CC(C)CNC(=O)C(=O)NNC(=O)c1ccco1	-7	1	-10	-1	0	.
CC1=C(OC(=O)C(C)(C)C)C(C)(C)C(c2ccccc2)OC1=O (stereo not drawn)	55*	4	-1	3	1	0
CN(C)CCNc1c2c(c(C#N)c3nc4ccccc4n13)CCCC2	54*	-1	-6	11	3	-16
Cc1oc2c(CN3CCCC3)c(O)ccc2c(=O)c1-c1ccc(Br)cc1	99*	1	2	3	0	-5
c1cnc2c(c1)ccc1cccnc12	100*	0	35	7	1	52*!
CC(=O)N1CCN(C(=S)NC(=O)c2ccc(S(=O)(=O)N3CCOCC3)cc2)CC1	-2	1	-3	-6	-1	.
COc1ccc(OC)c2[nH]c(=O)c(CCNC(=O)c3ccc(S(=O)(=O)N4CCCC4)cc3)cc12	67*	1	24	5	4	-9
COC(=O)c1ccc(CN(Cc2ccc(C(=O)OC)o2)C(C)(C)C)o1	97*	1	1	-2	0	-12
CN1CCN2c3ccccc3Cc3ccccc3C2C1 (stereo not drawn)	54*	-1	6	1	0	-22
COc1ccc(N2CCN(Cc3cc(OC)c(O)c([N+](=O)[O-])c3)CC2)cc1	49	3	-11	12	1	.
CCC(C)(C)NC(=O)C(c1ccc(C)cc1)N(CCN1CCOCC1)C(=O)CNC(=O)c1cccs1 (stereo not drawn)	-2	0	-2	8	0	.
O=C(c1cn(-c2ccccc2)nc1-c1ccc(Cl)s1)N1CCOCC1	64*	-1	12	6	1	-14
O=c1ccsn1Cc1ccccc1	101*	-1	7	4	1	32
